From ChEMBL document CHEMBL1132701, “Orally active isoxazoline glycoprotein IIb/IIIa antagonists with extended duration of action” (J Med Chem, 1999)

Key:
Homo sapiens = species on record: Homo sapiens; assay: The compound was tested for their ability to inhibit ADP-stimulated platelet aggregation in human platelet rich plasma; format: functional
Summary of the method: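 IC50 for inhibition of ADP-induced aggregation in human platelet-rich plasma, determined in three donors.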

Canis familiaris [1] = assay: Inhibition of ex vivo platelet aggregation in dogs after 1 hr of administration of oral dose of 0.1 mg/kg; format: functional; details: Canis lupus familiaris
[2] = target: Integrin alpha-V/beta-5 (Homo sapiens) (UniProt P06756+P18084); assay: Inhibitory activity against alphaV-beta5 integrin at 10 uM; format: protein-complex assay
Canis familiaris [3] = assay: Inhibition of ex vivo platelet aggregation in dogs after 24 hr of administration of oral dose of 0.1 mg/kg; format: functional; details: Canis lupus familiaris
Integrin alpha-V/beta-3 = Integrin alpha-V/beta-3 (Homo sapiens, UniProt P05106+P06756); assay: Inhibitory activity against […] integrin; format: protein-complex assay
Canis familiaris [4] = assay: Inhibition of ex vivo platelet aggregation in dogs after 6 hr of administration of oral dose of 0.1 mg/kg; details: Canis lupus familiaris
Canis familiaris [5] = species on record: Canis familiaris; assay: The compound was tested for their ability to inhibit ADP-stimulated platelet aggregation in dog platelet rich plasma; format: functional; details: Canis lupus familiaris
[6] = target: Integrin alpha-IIb/beta-3 (Canis familiaris); assay: Dissociation constant for unactivated Fibrinogen Receptor
Integrin alpha-4/beta-1 = Integrin alpha-4/beta-1 (Homo sapiens, UniProt P05556+P13612); assay: Inhibitory activity against alpha4-beta1 integrin; format: protein-complex assay
[7] = target: Integrin alpha-IIb/beta-3 (Canis familiaris); assay: Dissociation constant for activated Fibrinogen Receptor
[8] = target: Integrin alpha-5/beta-1 (Homo sapiens) (UniProt P05556+P08648); assay: Inhibitory activity against alpha5-beta1 integrin at 10 uM
Canis familiaris [9] = assay: Inhibition of ex vivo platelet aggregation in dogs after 24 hr of administration of iv bolus dose of 0.025 mg/kg; format: functional; details: Canis lupus familiaris
Summary of the method: (§1)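 Dogs received an iv bolus, mostly 0.025 mg/kg, with some tested at 0.05 mg/kg. Blood was sampled at 1, 5 and 24 h postdose. Ex vivo platelet aggregation was stimulated with ADP (100 μM) and reported as % inhibition; n = 2.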

Canis familiaris [10] = assay: Compounds having IC50 values less than 100 nM in the PRP assay were assessed for their ability to inhibit ex vivo platelet aggregation in dogs after 5 hr of administration of iv bolus dose of 0.025 mg/kg; format: functional; details: Canis lupus familiaris; summary of the method: as §1
Canis familiaris [11] = assay: Inhibition of ex vivo platelet aggregation in dogs after 6 hr of administration of oral dose of 0.1 mg/kg; details: Canis lupus familiaris; remark: listed apart in the source
Canis familiaris [12] = assay: Inhibition of ex vivo platelet aggregation in dogs after 24 hr of administration of oral dose of 0.1 mg/kg; details: Canis lupus familiaris
Canis familiaris [13] = assay: Inhibition of ex vivo platelet aggregation in dogs after 2 hr of administration of oral dose of 0.1 mg/kg; details: Canis lupus familiaris
Canis familiaris [14] = assay: Inhibition of ex vivo platelet aggregation in dogs after 1 hr of administration of oral dose of 0.1 mg/kg; details: Canis lupus familiaris
Canis familiaris [15] = assay: Inhibition of ex vivo platelet aggregation in dogs after 6 hr of administration of oral dose of 0.1 mg/kg; details: Canis lupus familiaris; remark: listed apart in the source

Sequence of Integrin alpha-V/beta-3 (P05106 27-788 limits assumed): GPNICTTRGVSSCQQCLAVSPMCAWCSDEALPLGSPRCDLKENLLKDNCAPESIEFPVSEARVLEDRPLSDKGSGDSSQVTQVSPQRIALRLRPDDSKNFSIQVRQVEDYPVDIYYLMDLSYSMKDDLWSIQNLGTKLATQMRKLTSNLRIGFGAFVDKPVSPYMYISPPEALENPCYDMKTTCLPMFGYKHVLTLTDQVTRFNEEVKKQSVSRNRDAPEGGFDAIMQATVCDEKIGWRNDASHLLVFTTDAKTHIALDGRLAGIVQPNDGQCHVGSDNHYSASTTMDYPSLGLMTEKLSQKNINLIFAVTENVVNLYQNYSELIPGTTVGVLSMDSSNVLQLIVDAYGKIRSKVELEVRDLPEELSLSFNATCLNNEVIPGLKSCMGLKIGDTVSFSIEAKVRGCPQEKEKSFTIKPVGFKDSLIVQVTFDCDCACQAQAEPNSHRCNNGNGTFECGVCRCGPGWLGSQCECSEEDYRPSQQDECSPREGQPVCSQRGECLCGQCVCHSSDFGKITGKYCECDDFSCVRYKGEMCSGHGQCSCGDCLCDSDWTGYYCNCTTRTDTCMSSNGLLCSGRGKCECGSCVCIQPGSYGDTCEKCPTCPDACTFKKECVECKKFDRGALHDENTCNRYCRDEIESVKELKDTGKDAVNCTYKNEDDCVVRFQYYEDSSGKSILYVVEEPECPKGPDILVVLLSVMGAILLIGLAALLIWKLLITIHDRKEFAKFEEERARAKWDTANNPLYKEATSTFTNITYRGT
Sequence of Integrin alpha-V/beta-3 (P06756 31-889 limits assumed): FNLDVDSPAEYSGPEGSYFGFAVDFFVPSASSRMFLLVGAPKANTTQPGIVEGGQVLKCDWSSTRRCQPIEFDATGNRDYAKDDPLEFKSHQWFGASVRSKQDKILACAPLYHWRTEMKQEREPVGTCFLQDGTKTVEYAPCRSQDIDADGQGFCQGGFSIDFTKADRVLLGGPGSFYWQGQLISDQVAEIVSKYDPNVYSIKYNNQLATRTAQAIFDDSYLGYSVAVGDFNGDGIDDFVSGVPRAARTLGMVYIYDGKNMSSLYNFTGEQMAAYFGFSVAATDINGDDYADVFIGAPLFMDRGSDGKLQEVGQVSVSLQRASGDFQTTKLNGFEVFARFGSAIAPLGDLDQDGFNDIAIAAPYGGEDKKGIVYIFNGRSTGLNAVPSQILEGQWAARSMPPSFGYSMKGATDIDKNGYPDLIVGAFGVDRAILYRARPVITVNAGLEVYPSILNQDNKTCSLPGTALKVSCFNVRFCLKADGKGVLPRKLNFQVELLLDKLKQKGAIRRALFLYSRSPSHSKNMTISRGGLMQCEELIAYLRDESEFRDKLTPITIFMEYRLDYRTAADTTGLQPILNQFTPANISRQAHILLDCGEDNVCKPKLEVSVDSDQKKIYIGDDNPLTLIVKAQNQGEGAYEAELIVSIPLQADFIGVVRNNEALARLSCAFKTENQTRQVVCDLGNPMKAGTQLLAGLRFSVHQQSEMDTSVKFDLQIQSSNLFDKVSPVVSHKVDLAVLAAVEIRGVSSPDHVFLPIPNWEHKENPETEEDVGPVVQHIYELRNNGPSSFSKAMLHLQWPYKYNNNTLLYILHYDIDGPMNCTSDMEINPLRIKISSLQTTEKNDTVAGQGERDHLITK
Sequence of Integrin alpha-V/beta-3 (P06756 891-1048 limits assumed): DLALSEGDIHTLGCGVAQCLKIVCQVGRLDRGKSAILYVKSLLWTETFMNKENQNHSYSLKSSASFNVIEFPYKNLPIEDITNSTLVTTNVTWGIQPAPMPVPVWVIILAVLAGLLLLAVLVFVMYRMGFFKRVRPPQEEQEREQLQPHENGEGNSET
Sequence of Integrin alpha-4/beta-1 (P05556 whole entry): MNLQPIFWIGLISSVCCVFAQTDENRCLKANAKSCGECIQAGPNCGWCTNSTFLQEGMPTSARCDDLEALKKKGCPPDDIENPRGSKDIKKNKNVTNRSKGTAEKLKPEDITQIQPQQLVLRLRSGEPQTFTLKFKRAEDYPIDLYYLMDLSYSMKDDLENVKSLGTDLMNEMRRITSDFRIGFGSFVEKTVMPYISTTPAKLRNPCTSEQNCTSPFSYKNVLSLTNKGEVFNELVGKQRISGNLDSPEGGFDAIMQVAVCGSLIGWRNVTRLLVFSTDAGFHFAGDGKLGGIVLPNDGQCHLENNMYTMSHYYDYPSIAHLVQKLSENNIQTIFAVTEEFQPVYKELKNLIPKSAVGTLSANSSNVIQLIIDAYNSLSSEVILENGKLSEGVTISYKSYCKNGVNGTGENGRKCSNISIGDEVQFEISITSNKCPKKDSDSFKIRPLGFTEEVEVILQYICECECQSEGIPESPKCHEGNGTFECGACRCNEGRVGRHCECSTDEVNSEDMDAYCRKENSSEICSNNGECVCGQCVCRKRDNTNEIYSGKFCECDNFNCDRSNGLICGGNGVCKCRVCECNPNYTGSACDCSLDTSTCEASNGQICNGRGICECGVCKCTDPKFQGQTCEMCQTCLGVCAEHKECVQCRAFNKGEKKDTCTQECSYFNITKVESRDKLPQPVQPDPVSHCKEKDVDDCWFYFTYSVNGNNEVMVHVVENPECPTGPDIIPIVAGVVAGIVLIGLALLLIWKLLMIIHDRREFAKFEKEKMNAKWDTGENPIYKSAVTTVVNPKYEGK
Sequence of Integrin alpha-4/beta-1 (P13612 whole entry): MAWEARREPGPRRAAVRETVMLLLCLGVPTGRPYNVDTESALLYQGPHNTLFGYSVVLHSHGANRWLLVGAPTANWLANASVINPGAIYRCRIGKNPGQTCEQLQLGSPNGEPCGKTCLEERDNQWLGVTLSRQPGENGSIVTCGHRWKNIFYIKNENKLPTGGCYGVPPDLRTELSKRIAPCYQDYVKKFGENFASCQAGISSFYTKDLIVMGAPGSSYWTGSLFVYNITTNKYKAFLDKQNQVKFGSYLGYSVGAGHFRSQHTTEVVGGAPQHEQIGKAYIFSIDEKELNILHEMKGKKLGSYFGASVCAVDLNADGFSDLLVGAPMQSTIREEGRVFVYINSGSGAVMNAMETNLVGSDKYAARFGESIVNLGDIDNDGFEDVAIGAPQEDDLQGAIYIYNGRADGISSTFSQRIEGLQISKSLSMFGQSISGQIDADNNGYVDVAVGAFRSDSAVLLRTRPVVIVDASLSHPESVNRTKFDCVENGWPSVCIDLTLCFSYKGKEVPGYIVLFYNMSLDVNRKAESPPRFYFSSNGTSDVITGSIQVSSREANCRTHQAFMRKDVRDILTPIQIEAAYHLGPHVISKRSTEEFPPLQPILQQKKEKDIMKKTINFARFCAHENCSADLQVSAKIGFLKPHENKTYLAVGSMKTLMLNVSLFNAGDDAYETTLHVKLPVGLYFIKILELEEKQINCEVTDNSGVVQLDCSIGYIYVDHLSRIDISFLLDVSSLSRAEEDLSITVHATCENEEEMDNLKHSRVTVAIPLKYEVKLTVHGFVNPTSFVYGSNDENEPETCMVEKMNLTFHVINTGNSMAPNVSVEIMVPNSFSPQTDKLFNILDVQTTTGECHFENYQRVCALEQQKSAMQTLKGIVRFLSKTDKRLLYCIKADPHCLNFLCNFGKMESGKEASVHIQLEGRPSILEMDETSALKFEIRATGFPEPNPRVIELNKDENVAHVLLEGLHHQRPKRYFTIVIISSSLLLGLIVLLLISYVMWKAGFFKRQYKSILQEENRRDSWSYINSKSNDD

`N=C(N)c1ccc(C2=NOC(CC(=O)NC[C@H](NS(=O)(=O)c3cccs3)C(=O)O)C2)cc1` (some centres undefined) showed an IC50 (Homo sapiens) of 24 nM.

Compound `N=C(N)c1ccc(C2=NOC(CC(=O)NC[C@H](NS(=O)(=O)c3ccc(Br)cc3)C(=O)O)C2)cc1` (some centres undefined) has an IC50 (Homo sapiens) of 51 nM.

With `Cc1noc(C)c1S(=O)(=O)N[C@@H](CNC(=O)C[C@H]1CC(c2ccc(C(=N)N)cc2)=NO1)C(=O)O` the inhibition in vivo at 0.1 mg/kg (Canis familiaris [1]) was 54%, the IC50 (Homo sapiens) was 29 nM and the inhibition [2] was under 15%. The inhibition in vivo at 0.1 mg/kg (Canis familiaris [3]) was 75%, the IC50 (Integrin alpha-V/beta-3) was over 10000 nM and the inhibition in vivo at 0.1 mg/kg (Canis familiaris [4]) was 88%. For the same compound, the IC50 (Canis familiaris [5]) was 23 nM, the Kd [6] was 0.9 nM and the IC50 (Integrin alpha-4/beta-1) was over 100000 nM. For the same compound, the Kd [7] was 0.6 nM and the inhibition [8] was under 5%.

`N=C(N)c1ccc(C2=NOC(CC(=O)NC[C@H](NS(=O)(=O)c3cccc4ccccc34)C(=O)O)C2)cc1` (some centres undefined) was tested, and the IC50 (Homo sapiens) was 55 nM.

`N=C(N)c1ccc(C2=NOC(CC(=O)NC[C@H](NS(=O)(=O)c3cccc(Br)c3)C(=O)O)C2)cc1` (some centres undefined) showed an IC50 (Homo sapiens) of 60 nM.

Compound `CCCc1ccc(S(=O)(=O)N[C@@H](CNC(=O)CC2CC(c3ccc(C(=N)N)cc3)=NO2)C(=O)O)cc1` (some centres undefined) has an IC50 (Homo sapiens) of 130 nM.

With `CC(=O)Nc1cnc(S(=O)(=O)N[C@@H](CNC(=O)CC2CC(c3ccc(C(=N)N)cc3)=NO2)C(=O)O)s1` (some centres undefined) the IC50 (Homo sapiens) was 53 nM and the inhibition in vivo at 0.025 mg/kg (Canis familiaris [9]) was 68%.

`Cc1nc(C)c(S(=O)(=O)N[C@@H](CNC(=O)CC2CC(c3ccc(C(=N)N)cc3)=NO2)C(=O)O)s1` (some centres undefined) was tested, and the IC50 (Homo sapiens) was 36 nM, the inhibition in vivo at 0.025 mg/kg (Canis familiaris [10]) was 54% and the inhibition in vivo at 0.025 mg/kg (Canis familiaris [9]) was 8%.

For `N=C(N)c1ccc(C2=NOC(CC(=O)NC[C@H](NS(=O)(=O)c3ccc4ccccc4c3)C(=O)O)C2)cc1` (some centres undefined), the IC50 (Homo sapiens) was 140 nM.

For `Cn1cnc(S(=O)(=O)N[C@@H](CNC(=O)CC2CC(c3ccc(C(=N)N)cc3)=NO2)C(=O)O)c1` (some centres undefined), the IC50 (Homo sapiens) was 110 nM.

In the case of `N=C(N)c1ccc(C2=NOC(CC(=O)NC[C@H](NS(=O)(=O)NCCc3ccccc3)C(=O)O)C2)cc1` (some centres undefined), the IC50 (Homo sapiens) is reported as 70 nM.

`CCCS(=O)(=O)N[C@@H](CNC(=O)CC1CC(c2ccc(C(=N)N)cc2)=NO1)C(=O)O` (some centres undefined) showed an IC50 (Homo sapiens) of 17 nM.

Compound `Cc1noc(C)c1S(=O)(=O)N[C@@H](CNC(=O)C[C@@H]1CC(c2ccc(C(=N)N)cc2)=NO1)C(=O)O` has an IC50 (Homo sapiens) of 29 nM, an IC50 (Canis familiaris [5]) of 21 nM and a Kd [6] of 3.7 nM. It also gave a Kd [7] of 2.7 nM.

`N=C(N)c1ccc(C2=NO[C@@H](CC(=O)NC[C@H](NS(=O)(=O)c3ccccc3Br)C(=O)O)C2)cc1` showed an inhibition in vivo at 0.1 mg/kg (Canis familiaris [11]) of 73%, an IC50 (Homo sapiens) of 36 nM and an inhibition in vivo at 0.1 mg/kg (Canis familiaris [12]) of 40%. For the same compound, the inhibition in vivo at 0.1 mg/kg (Canis familiaris [13]) was 29%.

Compound `N=C(N)c1ccc(C2=NOC(CC(=O)NC[C@H](NS(=O)(=O)c3cnn(-c4ccccc4)c3)C(=O)O)C2)cc1` (some centres undefined) has an IC50 (Homo sapiens) of 72 nM.

In the case of `N=C(N)c1ccc(C2=NO[C@@H](CC(=O)NC[C@H](NS(=O)(=O)c3ccccc3)C(=O)O)C2)cc1`, the IC50 (Homo sapiens) is reported as 190 nM.

`N=C(N)c1ccc(C2=NOC(CC(=O)NC[C@H](NS(=O)(=O)c3cccc(C(F)(F)F)c3)C(=O)O)C2)cc1` (some centres undefined) was tested, and the IC50 (Homo sapiens) was 120 nM.

For `CC(C)CNS(=O)(=O)N[C@@H](CNC(=O)CC1CC(c2ccc(C(=N)N)cc2)=NO1)C(=O)O` (some centres undefined), the IC50 (Homo sapiens) was 52 nM.

In the case of `N=C(N)c1ccc(C2=NO[C@@H](CC(=O)NC[C@H](NS(=O)(=O)c3ccccc3C(F)(F)F)C(=O)O)C2)cc1`, the IC50 (Homo sapiens) is reported as 89 nM.

`Cc1ccccc1S(=O)(=O)N[C@@H](CNC(=O)C[C@H]1CC(c2ccc(C(=N)N)cc2)=NO1)C(=O)O` gave an inhibition in vivo at 0.1 mg/kg (Canis familiaris [11]) of 92%, an IC50 (Homo sapiens) of 130 nM and an inhibition in vivo at 0.1 mg/kg (Canis familiaris [14]) of 39%. It also gave an inhibition in vivo at 0.1 mg/kg (Canis familiaris [12]) of 65%.

Compound `Cc1cccc(S(=O)(=O)N[C@@H](CNC(=O)C[C@H]2CC(c3ccc(C(=N)N)cc3)=NO2)C(=O)O)c1` has an inhibition in vivo at 0.1 mg/kg (Canis familiaris [15]) of 94%, an IC50 (Homo sapiens) of 25 nM and an inhibition in vivo at 0.1 mg/kg (Canis familiaris [14]) of 78%. For the same compound, the inhibition in vivo at 0.1 mg/kg (Canis familiaris [12]) was 60% and the inhibition in vivo at 0.025 mg/kg (Canis familiaris [9]) was 24%.

`N=C(N)c1ccc(C2=NOC(CC(=O)NC[C@H](NS(=O)(=O)c3ccccc3-c3ccccc3)C(=O)O)C2)cc1` (some centres undefined) gave an IC50 (Homo sapiens) of 80 nM and an inhibition in vivo at 0.025 mg/kg (Canis familiaris [9]) of 65%.
